Laboratory results published in ChEMBL document CHEMBL1153071, “Synthesis, biological evaluation, and SAR study of novel pyrazole analogues as inhibitors of Mycobacterium tuberculosis: part 2. Synthesis of rigid pyrazolones” (Bioorg Med Chem, 2009).
In brackets after ≈: the same amount, converted by molar mass.

What was measured:
[1] = system: Mycobacterium tuberculosis; assay: Antimycobacterial activity against Mycobacterium tuberculosis; type: functional
Method in brief: (§1)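 Strain H37Rv ATCC 27294, kept on Löwenstein-Jensen slants and grown for inoculum in 7H9 broth with 10% ADC. Twofold agar dilution on Middlebrook 7H11 with 10% OADC, compound 0.0312–64 μg/mL. Each well received 10 μL of 1.5×10^5 cfu/mL (final 1.5×10^3 per well). Incubated 21–28 days. MIC (μg/mL) is the lowest concentration completely inhibiting visible growth.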

[2] = system: Mycobacterium tuberculosis; assay: Antimycobacterial activity against Mycobacterium tuberculosis H37Rv ATCC 27294 after 21 to 28 days by twofold agar dilution method; type: functional; method in brief: as §1
[3] = Cytotoxicity against african green monkey Vero cells; type: cell-based; conditions: chlorocebus sabaeus

| SMILES | MIC [1] [µg/mL] | MIC [2] [µg/mL] | CC50 [3] [µg/mL] |
| --- | --- | --- | --- |
| Cc1[nH]n(-c2ccc(Cl)cc2)c(=O)c1C(=O)c1ccc(Cl)cc1 | 4 (≈ 11.5 µM) |  |  |
| CC1=NN(c2ccc(Cl)cc2)C(=O)/C1=C\N1CCN(CCO)CC1 |  | 64 (≈ 183 µM) |  |
| Cc1nn(-c2ccccc2)c(O)c1C(=O)c1ccc(Cl)cc1 | 4 (≈ 12.8 µM) |  |  |
| CC1=NN(c2ccc(Cl)cc2)C(=O)/C1=C\Nc1ccccc1 |  | 64 (≈ 205 µM) |  |
| CC1=NN(c2ccc(Cl)cc2)C(=O)/C1=C(/c1ccc(Cl)cc1)N1CCC(C)CC1 |  | 64 (≈ 149 µM) |  |
| CC(=O)N1CCN(/C=C2\C(=O)N(c3ccc(Cl)cc3)N=C2C)CC1 |  | 64 (≈ 185 µM) |  |
| CC1=NN(c2ccccc2)C(=O)/C1=C(/c1ccc(Cl)cc1)N1CCN(C)CC1 |  | 8 (≈ 20.3 µM) | 5.58 (≈ 14.1 µM) |
| CC1=NN(c2ccc(Cl)cc2)C(=O)/C1=C(/c1ccc(Cl)cc1)N1CCCCC1 |  | > 64 |  |
| Cc1[nH]n(-c2ccc(Br)cc2)c(=O)c1C(=O)c1ccc(Cl)cc1 | 4 (≈ 10.2 µM) |  |  |
| CC1=NN(c2ccc(Cl)cc2)C(=O)/C1=C(/c1ccc(Cl)cc1)N(C)C |  | 16 (≈ 42.7 µM) |  |
| CC1=NN(c2ccccc2)C(=O)/C1=C(/c1ccc(Cl)cc1)N1CCSCC1 |  | 8 (≈ 20.1 µM) | 5.71 (≈ 14.3 µM) |
| CC1=NN(c2ccc(Cl)cc2)C(=O)/C1=C\N(C)C |  | > 64 |  |
| CC1=NN(c2ccc(Cl)cc2)C(=O)/C1=C(/c1ccc(Cl)cc1)N1CCOCC1 |  | 4 (≈ 9.61 µM) |  |
| Cc1[nH]n(-c2ccc(F)cc2)c(=O)c1C(=O)c1ccc(Cl)cc1 | 4 (≈ 12.1 µM) |  |  |
| CC1=NN(c2ccc(Cl)cc2)C(=O)/C1=C\N1CCN(C)CC1 |  | 64 (≈ 201 µM) |  |
| CCCN(C)/C(=C1\C(=O)N(c2ccc(Cl)cc2)N=C1C)c1ccc(Cl)cc1 |  | 64 (≈ 159 µM) |  |
| CC1=NN(c2ccccc2)C(=O)/C1=C(/c1ccc(Cl)cc1)N(C)C |  | 32 (≈ 94.2 µM) |  |
| CC1=NN(c2ccc(Cl)cc2)C(=O)/C1=C(/c1ccc(Cl)cc1)N1CCN(C)CC1 |  | 4 (≈ 9.32 µM) | 5.49 (≈ 12.8 µM) |
| CC1=NN(c2ccc(Cl)cc2)C(=O)/C1=C\N1CCN(c2ccccc2)CC1 |  | 64 (≈ 168 µM) |  |
| CC1=NN(c2ccc(Cl)cc2)C(=O)/C1=C(/c1ccc(Cl)cc1)N1CCSCC1 |  | 8 (≈ 18.5 µM) | 4.86 (≈ 11.2 µM) |
| CC1=NN(c2ccccc2)C(=O)/C1=C(/c1ccc(Cl)cc1)N1CCOCC1 |  | 16 (≈ 41.9 µM) |  |
| CC1=NN(c2ccc(Cl)cc2)C(=O)/C1=C\N1CCOCC1 |  | 64 (≈ 209 µM) |  |
